# Measurements from PubChem BioAssay AID492983 (Johns Hopkins Ion Channel Center, 2010).
# Molecular target: Short transient receptor potential channel 4 (Mus musculus) (UniProt Q9QUQ5)
# Test: inhibitors of receptor-activated mouse TRPC4 currents – cell-based, manual patch clamp, HEK TRPC4beta/mu-opioid, orthogonal assay, SAR follow-up (AID 492983)
# Details: whole-cell patch clamp currents, at 1 µM, stronger effect = higher value
# Summary of the method: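 System: HEK293 cells expressing TRPC4beta and mu-opioid receptor; buffer or medium: pipette solution with ~400 nM free Ca2+, external solution pH 7.4; also added: 10 µM carbachol with 0.1 µM DAMGO; times: compound pretreatment longer than 2 min before agonists, 22 °C; measured by: whole-cell voltage-clamp recording with voltage ramps; benchmarks: compound-free cells as reference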
# Chain of Short transient receptor potential channel 4 (Mus musculus) (Q9QUQ5 whole entry, looked up): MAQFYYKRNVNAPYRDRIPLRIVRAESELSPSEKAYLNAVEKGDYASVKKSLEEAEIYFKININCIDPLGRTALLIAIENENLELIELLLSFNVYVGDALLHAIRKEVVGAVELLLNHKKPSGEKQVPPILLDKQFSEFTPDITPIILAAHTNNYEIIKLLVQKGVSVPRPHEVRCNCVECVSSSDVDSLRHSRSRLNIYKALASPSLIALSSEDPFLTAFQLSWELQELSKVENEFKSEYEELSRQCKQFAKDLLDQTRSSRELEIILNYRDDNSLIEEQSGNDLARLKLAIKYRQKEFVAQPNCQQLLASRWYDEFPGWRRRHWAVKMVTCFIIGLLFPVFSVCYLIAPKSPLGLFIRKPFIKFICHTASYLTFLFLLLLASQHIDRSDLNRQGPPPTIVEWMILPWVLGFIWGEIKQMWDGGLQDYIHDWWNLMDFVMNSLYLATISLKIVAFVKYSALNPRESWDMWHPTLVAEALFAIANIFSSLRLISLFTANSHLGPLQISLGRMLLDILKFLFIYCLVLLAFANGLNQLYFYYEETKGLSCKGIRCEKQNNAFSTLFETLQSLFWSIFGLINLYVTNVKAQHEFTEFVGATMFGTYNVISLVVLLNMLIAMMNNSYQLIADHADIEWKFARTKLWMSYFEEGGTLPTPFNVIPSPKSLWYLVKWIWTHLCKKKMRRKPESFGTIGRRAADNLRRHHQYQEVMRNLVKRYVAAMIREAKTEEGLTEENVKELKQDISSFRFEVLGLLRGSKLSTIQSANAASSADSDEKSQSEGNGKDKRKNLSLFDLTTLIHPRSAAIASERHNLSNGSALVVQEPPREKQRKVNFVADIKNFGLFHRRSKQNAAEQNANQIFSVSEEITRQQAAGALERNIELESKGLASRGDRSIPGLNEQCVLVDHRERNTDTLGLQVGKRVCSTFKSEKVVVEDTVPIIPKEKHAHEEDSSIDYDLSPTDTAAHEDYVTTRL
structure (smiles),measurement,setting,value
Cc1cc(N2CCCCC2)nc2ccccc12,inhibition at -100 mV,,69.5%
same,inhibition at +100 mV,measured here: outward current at +100 mV,29.2%
